Measured values collected from several papers.
Compare with care: the assays were run in different laboratories.
Sample: Caco-2

SMILES | conditions | quantity | value
N#Cc1cc(-c2ccc(C(=O)N3CCNCC3)cc2)ccc1-n1cc(O)c(=O)c(C(=O)O)c1 |  | Papp A→B | 0.3 ×10⁻⁶ cm/s
N#C[C@@]12C[C@@H]1[C@@H](n1cnc3c(N[C@@H](C4CCC4)C4CC4)nc(I)nc31)[C@H](O)[C@@H]2O |  | Papp A→B | 5.97 ×10⁻⁶ cm/s
O=C(O)c1cn(-c2ccc(-c3ccc(C(=O)N4CCNCC4)cc3)cc2)cc(O)c1=O |  | Papp A→B | 0.2 ×10⁻⁶ cm/s
CCCCC(CC)CNC(=N)NC(=N)NCCCCCCNC(=N)NC(=N)NCC(CC)CCCC (stereo not shown) | 5 µM, 2 h | Papp B→A | 0.37 ×10⁻⁶ cm/s
CC(C)C[C@H](NC(=O)[C@@H]1COCCCCCC(=O)NCC(=O)N2CCC[C@H]2C(=O)N1)C(=O)[C@@]1(C)CO1 | 10 µM, 2 h, pH 7.4 | Papp A→B | 0.454 ×10⁻⁶ cm/s
Cc1c(N(C)C)ccc2cc(C(=O)NS(=O)(=O)c3ccccc3-c3ccccc3)oc12 | 2 µM, 2 h, pH 7.2 | Papp B→A | 14.3 ×10⁻⁶ cm/s
Cn1nc2c(=O)n(C3CC3)ncc2c1[C@](O)(c1cnc(C(F)(F)F)c(Cl)c1)C(F)(F)F |  | Papp A→B | 43.4 ×10⁻⁶ cm/s
Cc1c(C(=O)O)ccc2c3n(nc12)[C@@H]1[C@H](C3)N(CC2CC2)[C@@]2(C(=O)Nc3cc(Cl)ccc32)[C@H]1c1cccc(Cl)c1F |  | Papp A→B | 84 ×10⁻⁶ cm/s
CCn1cc(C2CC2)c2c(Cc3ccc(C(F)(F)F)nc3)n(C)nc2c1=O |  | Papp A→B | 38.7 ×10⁻⁶ cm/s
C[C@H]1O[C@@H](O[C@H]2[C@@H](O)C[C@H](O[C@H]3[C@@H](O)C[C@H](O[C@H]4CC[C@@]5(C)[C@H](CC[C@@H]6[C@@H]5C[C@@H](O)[C@]5(C)[C@@H](C7=CC(=O)OC7)CC[C@]65O)C4)O[C@@H]3C)O[C@@H]2C)C[C@H](O)[C@@H]1O | 5 µM, 2 h | Papp A→B | 0.27 ×10⁻⁶ cm/s
